From PMC12464261 (Scientific Reports, 2025)
Like-named read-outs stand apart in the source and are kept apart here.

What was measured:
[1] = target: T1, insulin receptor isoform A (IR-A) (Homo sapiens, UniProt P06213); experiment: Insulin receptor phosphorylation assay; type: cell-based; conditions: CHO cells expressing insulin receptor; phospho-specific ELISA; Fig. 6A
How it was run: (§1)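 CHO cells expressing IR isoforms A and B were cultured in DMEM with 10% FBS and 1% penicillin-streptomycin, then serum-starved. Cells were exposed to insulin at 0.1, 1 or 10 nM for 5, 15 or 30 min. Lysates were applied to anti-phosphotyrosine-coated wells and detected with an HRP-conjugated secondary antibody. Receptor phosphorylation was quantified from absorbance.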

[2] = target: T2, insulin receptor isoform B (IR-B) (Homo sapiens, UniProt P06213); experiment: Insulin receptor binding assay; conditions: CHO cell lysates, [125I]-labeled insulin competition; Fig. 6D
How it was run: (§2)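 CHO cells expressing insulin receptor isoforms A and B were grown in DMEM with 10% FBS and 1% penicillin-streptomycin, then serum-starved. Cell lysates were incubated with [125I]-insulin with or without excess unlabeled competitor. Bound and free tracer were separated by gel filtration and radioactivity was counted per fraction. IC50 values came from competitive binding curves.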

[3] = target: insulin-like growth factor 1 receptor (IGF-1R) (Homo sapiens, UniProt P08069); experiment: IGF-1R binding assay; conditions: H19-7/IGF-1R cell line, [125I]-labeled IGF competition; Fig. 6E
animals = experiment: In vivo immunogenicity studies in animals; conditions: no details given
type 1 diabetic rats = type: in vivo, NOD rats
How it was run: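 […]. […] Single dose: overnight fast, then tail-vein glucose by glucometer at 1, 2, 4 and 6 h. Multiple dose: daily injections, glucose at 2, 4 and 6 h post-injection. Triplicate measurements, means reported.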

[4] = target: T2, insulin receptor isoform B (IR-B); experiment: Insulin receptor phosphorylation assay; type: cell-based; conditions: CHO cells expressing insulin receptor; phospho-specific ELISA; Fig. 6B
How it was run: as §1

[5] = target: T1, insulin receptor isoform A (IR-A); experiment: Insulin receptor binding assay; conditions: CHO cell lysates, [125I]-labeled insulin competition; Fig. 6C
How it was run: as §2

[6] = Toxicokinetic / pharmacokinetic study of insulin injection in Beagle dogs; type: in vivo, Beagle dogs (Canis lupus familiaris); conditions: subcutaneous, across all doses (0.5, 1, 1.5 IU/kg vs Lantus 1.5 IU/kg), Fig. 5
[7] = target: insulin lisargine (human); experiment: crystal structure
[8] = target: insulin lisargine (human); experiment: crystal structure; remark: listed apart in the source

T2 sequence (P06213 28-758 limits assumed): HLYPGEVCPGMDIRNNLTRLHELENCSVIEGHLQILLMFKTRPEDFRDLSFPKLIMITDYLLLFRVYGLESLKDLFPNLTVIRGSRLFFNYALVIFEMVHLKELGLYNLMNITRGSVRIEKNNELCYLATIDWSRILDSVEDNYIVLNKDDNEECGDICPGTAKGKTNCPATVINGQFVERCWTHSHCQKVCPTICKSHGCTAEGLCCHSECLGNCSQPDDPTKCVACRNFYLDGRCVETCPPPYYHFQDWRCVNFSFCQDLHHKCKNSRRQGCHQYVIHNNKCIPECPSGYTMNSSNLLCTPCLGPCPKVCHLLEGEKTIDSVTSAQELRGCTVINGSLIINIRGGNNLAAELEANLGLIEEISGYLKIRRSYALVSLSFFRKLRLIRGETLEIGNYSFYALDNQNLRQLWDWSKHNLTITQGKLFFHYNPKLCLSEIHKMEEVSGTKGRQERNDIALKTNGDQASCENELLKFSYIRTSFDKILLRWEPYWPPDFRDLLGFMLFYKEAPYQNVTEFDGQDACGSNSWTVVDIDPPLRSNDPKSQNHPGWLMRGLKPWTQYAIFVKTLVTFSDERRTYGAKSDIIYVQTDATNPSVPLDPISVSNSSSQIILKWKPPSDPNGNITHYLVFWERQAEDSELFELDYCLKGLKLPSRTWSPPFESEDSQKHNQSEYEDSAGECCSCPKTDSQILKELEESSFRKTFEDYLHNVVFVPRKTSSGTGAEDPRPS
T2 sequence (P06213 763-1382 limits assumed): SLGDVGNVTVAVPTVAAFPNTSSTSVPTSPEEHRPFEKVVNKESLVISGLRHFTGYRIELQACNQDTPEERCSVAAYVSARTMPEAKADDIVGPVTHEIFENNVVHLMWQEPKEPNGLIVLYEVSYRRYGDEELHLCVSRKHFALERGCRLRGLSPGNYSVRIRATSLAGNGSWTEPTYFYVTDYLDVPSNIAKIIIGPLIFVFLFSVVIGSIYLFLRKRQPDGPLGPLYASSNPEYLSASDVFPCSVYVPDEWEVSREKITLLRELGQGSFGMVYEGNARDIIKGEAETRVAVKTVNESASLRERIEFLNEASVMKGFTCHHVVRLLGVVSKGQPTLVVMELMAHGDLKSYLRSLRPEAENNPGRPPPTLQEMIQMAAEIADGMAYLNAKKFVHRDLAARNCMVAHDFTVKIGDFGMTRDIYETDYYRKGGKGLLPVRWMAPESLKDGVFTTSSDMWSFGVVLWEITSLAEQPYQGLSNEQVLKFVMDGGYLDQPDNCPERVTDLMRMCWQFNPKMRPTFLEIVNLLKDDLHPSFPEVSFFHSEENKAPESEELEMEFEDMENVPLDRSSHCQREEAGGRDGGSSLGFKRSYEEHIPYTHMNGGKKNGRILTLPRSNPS
T1 sequence (P06213 28-1370 isoform P06213-2 limits assumed): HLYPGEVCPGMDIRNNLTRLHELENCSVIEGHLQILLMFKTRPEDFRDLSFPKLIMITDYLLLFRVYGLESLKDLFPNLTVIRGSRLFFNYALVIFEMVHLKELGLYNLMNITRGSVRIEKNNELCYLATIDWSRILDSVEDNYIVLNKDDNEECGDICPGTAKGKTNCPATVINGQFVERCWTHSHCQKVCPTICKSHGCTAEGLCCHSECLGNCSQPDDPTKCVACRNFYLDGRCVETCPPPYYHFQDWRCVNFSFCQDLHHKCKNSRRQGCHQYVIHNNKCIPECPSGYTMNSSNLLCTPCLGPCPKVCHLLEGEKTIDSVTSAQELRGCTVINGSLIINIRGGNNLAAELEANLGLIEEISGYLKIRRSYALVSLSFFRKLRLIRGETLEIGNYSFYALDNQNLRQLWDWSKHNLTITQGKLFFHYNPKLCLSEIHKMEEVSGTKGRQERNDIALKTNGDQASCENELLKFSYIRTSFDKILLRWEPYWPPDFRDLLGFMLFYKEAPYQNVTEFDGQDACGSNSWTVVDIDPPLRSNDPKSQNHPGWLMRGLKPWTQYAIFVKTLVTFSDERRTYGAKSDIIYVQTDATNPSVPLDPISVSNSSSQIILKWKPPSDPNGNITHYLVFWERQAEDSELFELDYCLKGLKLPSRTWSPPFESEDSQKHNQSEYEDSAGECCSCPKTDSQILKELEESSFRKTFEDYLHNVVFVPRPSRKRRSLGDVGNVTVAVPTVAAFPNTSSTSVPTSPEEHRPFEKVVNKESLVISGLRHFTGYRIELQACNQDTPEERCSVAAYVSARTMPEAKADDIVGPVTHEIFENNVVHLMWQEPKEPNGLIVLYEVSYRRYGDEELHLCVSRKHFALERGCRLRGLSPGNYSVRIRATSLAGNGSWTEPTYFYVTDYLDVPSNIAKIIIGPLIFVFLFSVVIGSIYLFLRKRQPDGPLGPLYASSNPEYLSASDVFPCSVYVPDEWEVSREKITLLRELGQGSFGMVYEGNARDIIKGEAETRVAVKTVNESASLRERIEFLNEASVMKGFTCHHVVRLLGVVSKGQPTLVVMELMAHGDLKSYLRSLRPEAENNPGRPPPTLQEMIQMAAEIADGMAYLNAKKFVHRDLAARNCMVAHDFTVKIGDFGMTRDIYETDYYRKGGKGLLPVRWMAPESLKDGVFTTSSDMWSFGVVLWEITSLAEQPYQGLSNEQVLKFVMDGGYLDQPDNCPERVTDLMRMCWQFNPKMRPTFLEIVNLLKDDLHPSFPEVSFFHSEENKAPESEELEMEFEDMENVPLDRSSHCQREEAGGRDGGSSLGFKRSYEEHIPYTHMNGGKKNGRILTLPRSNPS
T1 sequence (P06213 763-1382 limits assumed): as the sequence (P06213 763-1382 limits assumed) above
Sequence of insulin-like growth factor 1 receptor (IGF-1R) (P08069 31-736 limits assumed): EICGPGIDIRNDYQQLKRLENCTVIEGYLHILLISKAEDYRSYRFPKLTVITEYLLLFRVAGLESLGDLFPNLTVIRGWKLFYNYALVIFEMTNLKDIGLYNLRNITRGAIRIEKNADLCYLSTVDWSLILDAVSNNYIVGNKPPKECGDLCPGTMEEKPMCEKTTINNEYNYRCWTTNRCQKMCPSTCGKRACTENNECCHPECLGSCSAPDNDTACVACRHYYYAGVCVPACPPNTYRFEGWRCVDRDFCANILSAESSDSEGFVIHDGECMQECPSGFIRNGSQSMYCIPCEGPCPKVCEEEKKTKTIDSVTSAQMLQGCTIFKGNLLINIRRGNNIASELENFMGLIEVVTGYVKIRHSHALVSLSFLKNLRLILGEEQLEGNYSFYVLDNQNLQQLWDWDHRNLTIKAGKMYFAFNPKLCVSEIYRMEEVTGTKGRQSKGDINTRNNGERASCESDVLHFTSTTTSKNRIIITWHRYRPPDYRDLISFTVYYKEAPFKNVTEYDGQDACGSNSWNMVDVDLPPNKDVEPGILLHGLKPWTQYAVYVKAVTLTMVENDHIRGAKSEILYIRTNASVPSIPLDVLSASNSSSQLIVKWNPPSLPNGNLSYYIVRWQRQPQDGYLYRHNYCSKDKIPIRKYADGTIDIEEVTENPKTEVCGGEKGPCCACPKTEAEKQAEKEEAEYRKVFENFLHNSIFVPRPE
Sequence of insulin-like growth factor 1 receptor (IGF-1R) (P08069 741-1367 limits assumed): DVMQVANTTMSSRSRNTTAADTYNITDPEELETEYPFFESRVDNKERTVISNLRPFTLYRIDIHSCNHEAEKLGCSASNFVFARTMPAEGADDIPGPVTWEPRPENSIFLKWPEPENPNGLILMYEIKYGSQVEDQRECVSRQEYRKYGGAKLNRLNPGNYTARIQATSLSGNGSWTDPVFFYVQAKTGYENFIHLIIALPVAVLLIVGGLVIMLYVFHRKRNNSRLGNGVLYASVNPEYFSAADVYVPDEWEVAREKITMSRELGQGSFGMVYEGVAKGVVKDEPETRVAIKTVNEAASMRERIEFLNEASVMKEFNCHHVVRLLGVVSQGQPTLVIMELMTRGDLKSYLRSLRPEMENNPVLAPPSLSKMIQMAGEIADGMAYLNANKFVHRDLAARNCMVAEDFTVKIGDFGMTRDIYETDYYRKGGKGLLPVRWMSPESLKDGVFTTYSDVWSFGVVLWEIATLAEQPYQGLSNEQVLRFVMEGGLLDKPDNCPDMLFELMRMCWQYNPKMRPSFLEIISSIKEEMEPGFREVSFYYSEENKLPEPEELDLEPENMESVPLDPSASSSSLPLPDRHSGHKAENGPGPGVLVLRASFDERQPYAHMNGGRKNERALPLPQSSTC

Substance | IR-A phosphorylation levels compared with Lantus [1] | binding affinity to IR-B compared with Lantus [2] | IGF-1R binding affinity / IC50 compared with Lantus (insulin glargine) [3] | immunogenicity in animals (animals) | glucose-lowering effect compared with glargine (type 1 diabetic rats; 5 IU/kg (abstract)) | blood glucose levels compared with solvent control, multiple-dose (type 1 diabetic rats; daily administration, at 2, 4 and 6 h post-administration, Fig. 4B) | glucose-lowering effects compared with Aspart Insulin (type 1 diabetic rats; equivalent dose of 5 IU/kg, single-dose and multiple-dose studies) | time of most pronounced glucose-lowering effect, multiple-dose (type 1 diabetic rats; multiple-dose, 5 IU/kg group, Fig. 4B) | time of peak glucose-lowering effect, multiple-dose (type 1 diabetic rats; multiple-dose, 10 IU/kg, Fig. 4B) | blood glucose levels compared with solvent control, single-dose (type 1 diabetic rats; single dose (2.5, 5, 10 IU/kg), at 1, 2, 4 and 6 h post-administration, Fig. 4A) | time point of most pronounced glucose-lowering effect, single-dose (type 1 diabetic rats; single dose, Fig. 4A) | IR-B phosphorylation levels compared with Lantus [4] | binding affinity to IR-A compared with Lantus [5] | plasma insulin concentrations compared with Lantus (insulin glargine) [6] | stoichiometry N [7] | stoichiometry N [8]
insulin lisargine | no significant differences | comparable binding affinities | no significant differences in binding affinity or IC50 values | favorable safety profile | significantly outperformed glargine | significant reductions | comparable to the clinical drug Aspart Insulin | 4 h | 6 h | statistically significant reductions | 4 h | no significant differences | comparable binding affinities | no significant differences |  | 
insulin lisargine (ligand) |  |  |  |  |  |  |  |  |  |  |  |  |  |  | 6 | 2
